For test [1], the system named is Peritoneal macrophage cell. Briefly: Inhibition of LPS-induced TNFalpha secretion in C57BL/6J mouse peritoneal macrophages at 10 uM after 24 hrs. The class given is functional. The procedure, abridged:
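Macrophages from male C57BL6J mice, harvested 4 days after i.p. thioglycollate. Cells adhered 2 h, then 24 h at 37 °C with compound (10^-5 M final), LPS 1 µg/mL and 5% FCS. Supernatant put on L929 cells with actinomycin D 0.5 µg/mL for 20 h, then MTT 4 h, A570. Triplicate wells. Inhibition = (L−S)/(L−B)×100. Indomethacin reference.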

The next test deals with Liver microsomes. Briefly: Antioxidant activity in rat liver microsomes assessed as inhibition of ferrous-cystine-induced lipid peroxidation after 15 mins. The class given is functional, Microsome. Put shortly:
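Microsomes from rat liver suspended in 100 mM Tris-HCl pH 7.4. Then 50 µM FeSO4 added and a further 15 min at 37 °C. Stopped with 20% TCA and spun. Supernatant heated with 0.67% TBA 10 min, read at 532 nm. Tested over several concentrations.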

The subject of another test is A2780. The test is described as follows: Cytotoxicity against human A2780 cells. The class given is cell-based.
In another test the test system is HCT-8. Briefly: Cytotoxicity against human HCT8 cells. The class given is cell-based.
Test [2] in a line: Cytotoxicity against human Bel7402 cells. The class given is cell-based. The note with it: Bel-7402.
Test [3] can be described thus: Cytotoxicity against human BGC823 cells. In kind it is cell-based. As to conditions: BGC-823.
The test system of a further test is A549. Briefly: Cytotoxicity against human A549 cells. The class given is cell-based.
The test system of test [4] is Peritoneal macrophage cell. The test is described as follows: Inhibition of LPS-induced TNFalpha secretion in C57BL/6J mouse peritoneal macrophages after 24 hrs. In kind it is functional, cell-based.

Turning to `COc1cc([C@H](O)[C@@H](O)CO)cc(OC)c1O[C@@H]1O[C@H](CO)[C@@H](O)[C@H](O)[C@H]1O`, at 10 µM the inhibition in test [1] was 28.2%. The IC50 is above 10 µM with Liver microsomes; above 5 µM in the test on A2780; above 5 µM in the test with HCT-8; above 5 µM in test [2]; above 5 µM in test [3]; above 5 µM with A549.

Consider `COc1cc(O[C@@H]2O[C@H](CO)[C@@H](O)[C@H](O)[C@H]2O)cc(OC)c1O[C@@H]1O[C@H](CO)[C@@H](O)[C@H](O)[C@H]1O`, for which testing at 10 µM in test [1] gave an inhibition of 25.2%. Also, the IC50 is above 10 µM in the test on Liver microsomes; above 5 µM in the test on A2780; above 5 µM in the test on HCT-8; above 5 µM in test [2]; above 5 µM in test [3]; above 5 µM with A549.

`O=C(/C=C/c1ccc(O)c(O)c1)OC[C@H]1O[C@H]2OC[C@H](c3ccc(O)c(O)c3)O[C@@H]2[C@@H](O)[C@@H]1O` [PLANTASIOSIDE] showed a 50% inhibitory concentration (IC50) in the test on HCT-8 of 3.4 µM.

As to `COc1cc(CCO[C@@H]2O[C@H](CO[C@@H]3OC[C@](O)(CO)[C@H]3O)[C@@H](O)[C@H](O)[C@H]2O)ccc1O`, testing at 10 µM in test [1] gave an inhibition of 44.3%. Moreover, the IC50 with Liver microsomes was above 10 µM; in the test on A2780, above 5 µM; with HCT-8, above 5 µM; in test [2], above 5 µM; in test [3], above 5 µM; with A549, above 5 µM. In test [4], the IC50 came out at 1.6 µM.

Turning to `COc1cc([C@@H](O)[C@@H](O)CO)cc(OC)c1O[C@@H]1O[C@H](CO)[C@@H](O)[C@H](O)[C@H]1O`, in test [1], 10 µM produced 26.6% inhibition. In addition, the IC50 was above 10 µM in the test with Liver microsomes; above 5 µM with A2780; above 5 µM with HCT-8; above 5 µM in test [2]; above 5 µM in test [3]; above 5 µM with A549.

Compound `COc1cc(O[C@@H]2O[C@H](CO)[C@@H](O)[C@H](O)[C@H]2O)ccc1O[C@@H]1O[C@H](CO)[C@@H](O)[C@H](O)[C@H]1O` came in with an inhibition at 10 µM in test [1] of 16.3%. Besides, the IC50 in the test with Liver microsomes was above 10 µM; in the test with A2780 it was above 5 µM; with HCT-8, above 5 µM; in test [2], above 5 µM; in test [3], above 5 µM; with A549, above 5 µM.

`OC[C@@]1(O)CO[C@@H](OC[C@H]2O[C@@H](OCCc3ccc(O)c(O)c3)[C@H](O)[C@@H](O)[C@@H]2O)[C@@H]1O`: at 10 µM the inhibition in test [1] was 28.8%. The IC50 in the test with Liver microsomes is 0.9 µM; with A2780, above 5 µM; with HCT-8, above 5 µM; in test [2] it was above 5 µM; in test [3] it was above 5 µM; in the test with A549, above 5 µM.

Take `COc1ccc2c(c1)c(CC(=O)O)c(C)n2C(=O)c1ccc(Cl)cc1` [INDOMETHACIN]: the inhibition at 10 µM in test [1] worked out at 33.2%.

As for `COc1cc(C(=O)OC[C@H]2O[C@@H](Oc3cc4ccc(=O)oc4cc3O)[C@H](O)[C@@H](O)[C@@H]2O)ccc1O[C@@H]1O[C@H](CO)[C@@H](O)[C@H](O)[C@H]1O`, the inhibition at 10 µM in test [1] was determined as 30.8%. Further, the IC50 is above 10 µM in the test with Liver microsomes; above 5 µM with A2780; above 5 µM in the test on HCT-8; above 5 µM in test [2]; above 5 µM in test [3]; above 5 µM in the test with A549.

Consider `CC1=C[C@@H](C2=C(C)CC[C@H](O[C@@H]3O[C@H](CO)[C@@H](O)[C@H](O)[C@H]3O)C2(C)C)[C@@H](/C=C(/C)C(=O)O)OC1` [FRAXINUACIDOSIDE], for which the IC50 is above 10 µM with Liver microsomes; above 5 µM in the test with A2780; above 5 µM in the test with HCT-8; above 5 µM in test [2]; above 5 µM in test [3]; above 5 µM in the test on A549.

Regarding `COc1cc([C@@H](O)[C@H](O)CO)cc(OC)c1O[C@@H]1O[C@H](CO)[C@@H](O)[C@H](O)[C@H]1O`, in test [1], the inhibition at 10 µM was 27.5%. For the same compound, the concentration for half-maximal inhibition (IC50) in the test with Liver microsomes was above 10 µM; in the test on A2780, above 5 µM; in the test on HCT-8, above 5 µM; in test [2] it was above 5 µM; in test [3] it was above 5 µM; in the test on A549, above 5 µM.

As a reminder, the inhibition is the drop in the measured response relative to a control, in per cent. A high value points to strong suppression. One may read the IC50 as the point on the concentration scale where inhibition reaches its midpoint.

These data come from ChEMBL document CHEMBL1139887, “Glycosides from the stem bark of Fraxinus sieboldiana” (J Nat Prod, 2007).
